{"source": "ChEMBL document CHEMBL2021845", "about": "“Targeting anthracycline-resistant tumor cells with synthetic aloe-emodin glycosides” (ACS Med Chem Lett, 2011)", "key": {"[1]": {"test": "Cytotoxicity against human NAR cells after 24 hrs by XTT assay", "format": "functional, cell-based"}, "OVCAR-3 [2]": {"system": "OVCAR-3", "test": "Cytotoxicity against human OVCAR3 cells after 24 hrs by XTT assay", "format": "functional, cell-based", "details": "OVCAR-3, 24 h"}, "Nucleic Acid [3]": {"system": "Nucleic Acid", "test": "Binding affinity to Escherichia coli pBR322 DNA assessed as DNA unwinding at 5 to 10 uM after 15 mins by agarose gel electrophoresis", "format": "nucleic-acid assay"}, "OVCAR-3 [4]": {"system": "OVCAR-3", "test": "Cytotoxicity against human OVCAR3 cells assessed as cell viability at 20 uM after 24 hrs by XTT assay", "format": "functional", "details": "OVCAR-3, 24 h, read-out: Activity"}, "MCF7 [5]": {"system": "MCF7", "test": "Cytotoxicity against doxorubicin-resistant human MCF7 cells assessed as cell viability at 20 uM after 24 hrs by XTT assay", "format": "functional", "details": "MCF7, 24 h, read-out: Activity"}, "SK-OV-3 [6]": {"system": "SK-OV-3", "test": "Cytotoxicity against human SKOV3 cells assessed as cell viability at 20 uM after 24 hrs by XTT assay", "format": "functional", "details": "SK-OV-3, 24 h, read-out: Activity"}, "SK-OV-3 [7]": {"system": "SK-OV-3", "test": "Cytotoxicity against human SKOV3 cells after 24 hrs by XTT assay", "format": "functional, cell-based", "details": "SK-OV-3, 24 h"}, "MOLT-4": {"system": "MOLT-4", "test": "Cytotoxicity against human MOLT4 cells after 24 hrs by XTT assay", "format": "functional, cell-based", "details": "MOLT-4, 24 h"}, "Nucleic Acid [8]": {"system": "Nucleic Acid", "test": "Binding affinity to Escherichia coli pBR322 DNA assessed as DNA migration at 200 uM after 15 mins by agarose gel electrophoresis", "format": "nucleic-acid assay", "method_in_brief": "(§1)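 Supercoiled plasmid pBR322 DNA was preincubated with compound at 200 or 20 μM. Samples were run on a 1% agarose gel for 4 h at 70 V and stained with ethidium bromide. Unwinding was judged qualitatively from the shift in migration of supercoiled DNA against a no-drug lane.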"}, "MCF7 [9]": {"system": "MCF7", "test": "Cytotoxicity against human MCF7 cells after 24 hrs by XTT assay", "format": "functional, cell-based", "details": "MCF7, 24 h"}, "[10]": {"test": "Drug uptake in doxorubicin-resistant human NAR cell plasma membrane at 5 uM after 2 hrs by confocal microscopic analysis", "format": "ADME, cell-based", "method_in_brief": "(§2)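 P-gp-overexpressing NAR ovarian cancer cells were incubated with 5 μM compound for 2 h, then fixed in paraformaldehyde. Plasma membranes were stained with carbocyanine tracer DiD. Confocal imaging used Ex/Em 488/525 nm for the drug and 640/685 nm for DiD, to localize drug in membrane versus cell interior.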"}, "NAR [11]": {"system": "NAR", "test": "(§3) Cytotoxicity against doxorubicin-resistant human NAR cells assessed as cell viability at 100 uM after 24 hrs by XTT assay", "format": "functional", "method_in_brief": "(§4)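 NAR ovarian cancer cells with P-glycoprotein efflux pump overexpression; 24 h exposure to compound up to 100 μM; cell viability read-out.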"}, "[12]": {"test": "Toxicity in Wistar rat erythrocytes assessed as hemolysis at 50 uM after 1 hr", "format": "cell-based, Erythrocyte", "details": "read-out: Activity"}, "Nucleic Acid [13]": {"system": "Nucleic Acid", "test": "Binding affinity to Escherichia coli pBR322 DNA assessed as DNA migration at 20 uM after 15 mins by agarose gel electrophoresis", "format": "nucleic-acid assay", "method_in_brief": "as §1"}, "OVCAR-3 [14]": {"system": "OVCAR-3", "test": "Cytotoxicity against human OVCAR3 cells assessed as induction of cell death at 10 uM after 24 hrs by trypan blue dye exclusion test", "format": "functional, cell-based", "method_in_brief": "(§5)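 Cells were incubated with 10 μM compound for 24 h. A trypan blue dye exclusion test in cell suspension then counted total and dye-stained (dead) cells against an untreated control.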"}, "[15]": {"test": "Cytotoxicity against human lymphocytes assessed as cell viability at 20 uM after 24 hrs by XTT assay relative to untreated control", "format": "cell-based, Lymphocyte", "details": "read-out: Activity", "method_in_brief": "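Normal human lymphocyte samples from two individuals; 24 h incubation with compound at 20 μM; viability expressed relative to an untreated cell control.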"}, "NAR [16]": {"system": "NAR", "test": "Cytotoxicity against human NAR cells assessed as induction of cell death at 10 uM after 24 hrs by trypan blue dye exclusion test", "format": "functional, cell-based", "method_in_brief": "as §5"}, "[17]": {"test": "as §3", "format": "functional", "details": "read-out: Activity", "method_in_brief": "as §4"}, "[18]": {"test": "Cytotoxicity against human lymphocytes assessed as cell viability after 3 hrs by XTT assay relative to untreated control", "format": "cell-based", "details": "Lymphocyte", "method_in_brief": "(§6)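 Normal human lymphocytes from two individual donors were exposed to compound for 24 h or for a 3 h incubation. Viability was expressed relative to an untreated-cell control, and IC50 was derived per blood sample.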"}, "[19]": {"test": "Cellular uptake in doxorubicin-resistant human NAR cells at 5 uM after 2 hrs by confocal microscopic analysis", "format": "ADME, cell-based", "method_in_brief": "as §2"}, "[20]": {"test": "Cytotoxicity against human lymphocytes assessed as cell viability after 24 hrs by XTT assay relative to untreated control", "format": "cell-based", "details": "Lymphocyte", "method_in_brief": "as §6"}}, "note": "Calls of active or inactive are those of the source. The rule behind the calls is not given here."}
{"smiles": "C[C@H]1O[C@@H](OCc2cc(O)c3c(c2)C(=O)c2cccc(O)c2C3=O)C[C@H](N)[C@@H]1O", "values": [{"measurement": "IC50", "setting": "[1]", "value": 28.3, "unit": "µM"}, {"measurement": "IC50", "setting": "OVCAR-3 [2]", "value": "> 20", "unit": "µM"}, {"measurement": "Activity", "setting": "Nucleic Acid [3]", "value": "inactive"}, {"measurement": "viability at 20 µM", "setting": "OVCAR-3 [4]", "value": 60, "unit": "%"}, {"measurement": "viability at 20 µM", "setting": "MCF7 [5]", "value": 83, "unit": "%"}, {"measurement": "viability at 20 µM", "setting": "SK-OV-3 [6]", "value": 84, "unit": "%"}, {"measurement": "IC50", "setting": "SK-OV-3 [7]", "value": "> 20", "unit": "µM"}, {"measurement": "IC50", "setting": "MOLT-4", "value": 12.8, "unit": "µM"}, {"measurement": "Activity", "setting": "Nucleic Acid [8]", "value": "inactive"}, {"measurement": "IC50", "setting": "MCF7 [9]", "value": "> 20", "unit": "µM"}]}
{"smiles": "C[C@@H]1O[C@@H](OCc2cc(O)c3c(c2)C(=O)c2cccc(O)c2C3=O)C[C@@H](N)[C@H]1O", "values": [{"measurement": "IC50", "setting": "[1]", "value": 18, "unit": "µM"}, {"measurement": "IC50", "setting": "OVCAR-3 [2]", "value": 15.7, "unit": "µM"}, {"measurement": "Activity", "setting": "Nucleic Acid [3]", "value": "inactive"}, {"measurement": "IC50", "setting": "SK-OV-3 [7]", "value": 13.5, "unit": "µM"}, {"measurement": "IC50", "setting": "MOLT-4", "value": 5.4, "unit": "µM"}, {"measurement": "Activity", "setting": "Nucleic Acid [8]", "value": "inactive"}, {"measurement": "IC50", "setting": "MCF7 [9]", "value": 12.7, "unit": "µM"}]}
{"smiles": "COc1cccc2c1C(=O)c1c(O)c3c(c(O)c1C2=O)C[C@@](O)(C(=O)CO)C[C@@H]3O[C@H]1C[C@H](N)[C@H](O)[C@H](C)O1", "note": "[DOXORUBICIN]", "values": [{"measurement": "Drug uptake", "setting": "[10]", "value": "Active"}, {"measurement": "Activity", "setting": "NAR [11]", "value": "inactive"}, {"measurement": "hemolysis at 1 h, 50 µM", "setting": "[12]", "value": 2, "unit": "%"}, {"measurement": "IC50", "setting": "[1]", "value": "> 100", "unit": "µM"}, {"measurement": "IC50", "setting": "OVCAR-3 [2]", "value": "> 20", "unit": "µM"}, {"measurement": "viability at 20 µM", "setting": "OVCAR-3 [4]", "value": 61, "unit": "%"}, {"measurement": "viability at 20 µM", "setting": "MCF7 [5]", "value": 83, "unit": "%"}, {"measurement": "viability at 20 µM", "setting": "SK-OV-3 [6]", "value": 63, "unit": "%"}, {"measurement": "Activity", "setting": "Nucleic Acid [13]", "value": "Active"}, {"measurement": "Activity", "setting": "OVCAR-3 [14]", "value": "inactive"}, {"measurement": "IC50", "setting": "SK-OV-3 [7]", "value": "> 20", "unit": "µM"}, {"measurement": "IC50", "setting": "MOLT-4", "value": 0.2, "unit": "µM"}, {"measurement": "Activity", "setting": "Nucleic Acid [8]", "value": "Active"}, {"measurement": "viability at 24 h, 20 µM", "setting": "[15]", "value": 100, "unit": "%"}, {"measurement": "IC50", "setting": "MCF7 [9]", "value": "> 20", "unit": "µM"}, {"measurement": "Activity", "setting": "NAR [16]", "value": "inactive"}]}
{"smiles": "O=C1c2cccc(O)c2C(=O)c2c(O)cc(CO)cc21", "note": "[ALOE-EMODIN]", "values": [{"measurement": "viability at 100 µM", "setting": "[17]", "value": 78, "unit": "%"}, {"measurement": "hemolysis at 1 h, 50 µM", "setting": "[12]", "value": 0, "unit": "%"}, {"measurement": "IC50", "setting": "[1]", "value": "> 100", "unit": "µM"}, {"measurement": "IC50", "setting": "OVCAR-3 [2]", "value": "> 20", "unit": "µM"}, {"measurement": "viability at 20 µM", "setting": "MCF7 [5]", "value": 77, "unit": "%"}, {"measurement": "viability at 20 µM", "setting": "SK-OV-3 [6]", "value": 98, "unit": "%"}, {"measurement": "IC50", "setting": "SK-OV-3 [7]", "value": "> 20", "unit": "µM"}, {"measurement": "IC50", "setting": "MOLT-4", "value": "> 20", "unit": "µM"}, {"measurement": "Activity", "setting": "Nucleic Acid [8]", "value": "inactive"}, {"measurement": "viability at 24 h, 20 µM", "setting": "[15]", "value": 77, "unit": "%"}, {"measurement": "IC50", "setting": "MCF7 [9]", "value": "> 20", "unit": "µM"}]}
{"smiles": "C[C@@H]1O[C@@H](OCc2cc(O)c3c(c2)C(=O)c2cccc(O)c2C3=O)C[C@H](N)[C@H]1O", "values": [{"measurement": "hemolysis at 1 h, 50 µM", "setting": "[12]", "value": 3, "unit": "%"}, {"measurement": "IC50", "setting": "[1]", "value": 8.6, "unit": "µM"}, {"measurement": "IC50", "setting": "OVCAR-3 [2]", "value": 5.2, "unit": "µM"}, {"measurement": "Activity", "setting": "Nucleic Acid [3]", "value": "inactive"}, {"measurement": "IC50", "setting": "[18]", "value": 3, "unit": "µM"}, {"measurement": "Activity", "setting": "OVCAR-3 [14]", "value": "Active"}, {"measurement": "IC50", "setting": "SK-OV-3 [7]", "value": 6.9, "unit": "µM"}, {"measurement": "IC50", "setting": "MOLT-4", "value": 5.8, "unit": "µM"}, {"measurement": "Activity", "setting": "Nucleic Acid [8]", "value": "inactive"}, {"measurement": "Drug uptake", "setting": "[19]", "value": "Active"}, {"measurement": "IC50", "setting": "MCF7 [9]", "value": 7.1, "unit": "µM"}, {"measurement": "Activity", "setting": "NAR [16]", "value": "Active"}, {"measurement": "IC50", "setting": "[20]", "value": 3, "unit": "µM"}]}
{"smiles": "C[C@H]1O[C@@H](OCc2cc(O)c3c(c2)C(=O)c2cccc(O)c2C3=O)C[C@@H](N)[C@@H]1O", "values": [{"measurement": "IC50", "setting": "[1]", "value": "> 100", "unit": "µM"}, {"measurement": "IC50", "setting": "OVCAR-3 [2]", "value": 6.4, "unit": "µM"}, {"measurement": "Activity", "setting": "Nucleic Acid [3]", "value": "inactive"}, {"measurement": "viability at 20 µM", "setting": "SK-OV-3 [6]", "value": 92, "unit": "%"}, {"measurement": "IC50", "setting": "SK-OV-3 [7]", "value": "> 20", "unit": "µM"}, {"measurement": "IC50", "setting": "MOLT-4", "value": 7.6, "unit": "µM"}, {"measurement": "Activity", "setting": "Nucleic Acid [8]", "value": "inactive"}, {"measurement": "IC50", "setting": "MCF7 [9]", "value": 11.9, "unit": "µM"}]}
